Data reported in ChEMBL document CHEMBL1139657, “Isothiazoloquinolones containing functionalized aromatic hydrocarbons at the 7-position: synthesis and in vitro activity of a series of potent antibacterial agents with diminished cytotoxicity in human cells” (Bioorg Med Chem Lett, 2006).
Converted amounts (≈) assume the structure as drawn.

Key:
[1] = target: DNA gyrase (Escherichia coli, UniProt P0AES4+P0AES6); experiment: Inhibitory activity against wild type Escherichia coli gyrase; assay type: protein-complex assay
[2] = target: DNA topoisomerase 4 subunit A (Staphylococcus aureus, UniProt P0C1U9); experiment: Inhibitory activity against wild type Staphylococcus aureus topoisomerase 4
Chain of DNA topoisomerase 4 subunit A (P0C1U9 whole entry): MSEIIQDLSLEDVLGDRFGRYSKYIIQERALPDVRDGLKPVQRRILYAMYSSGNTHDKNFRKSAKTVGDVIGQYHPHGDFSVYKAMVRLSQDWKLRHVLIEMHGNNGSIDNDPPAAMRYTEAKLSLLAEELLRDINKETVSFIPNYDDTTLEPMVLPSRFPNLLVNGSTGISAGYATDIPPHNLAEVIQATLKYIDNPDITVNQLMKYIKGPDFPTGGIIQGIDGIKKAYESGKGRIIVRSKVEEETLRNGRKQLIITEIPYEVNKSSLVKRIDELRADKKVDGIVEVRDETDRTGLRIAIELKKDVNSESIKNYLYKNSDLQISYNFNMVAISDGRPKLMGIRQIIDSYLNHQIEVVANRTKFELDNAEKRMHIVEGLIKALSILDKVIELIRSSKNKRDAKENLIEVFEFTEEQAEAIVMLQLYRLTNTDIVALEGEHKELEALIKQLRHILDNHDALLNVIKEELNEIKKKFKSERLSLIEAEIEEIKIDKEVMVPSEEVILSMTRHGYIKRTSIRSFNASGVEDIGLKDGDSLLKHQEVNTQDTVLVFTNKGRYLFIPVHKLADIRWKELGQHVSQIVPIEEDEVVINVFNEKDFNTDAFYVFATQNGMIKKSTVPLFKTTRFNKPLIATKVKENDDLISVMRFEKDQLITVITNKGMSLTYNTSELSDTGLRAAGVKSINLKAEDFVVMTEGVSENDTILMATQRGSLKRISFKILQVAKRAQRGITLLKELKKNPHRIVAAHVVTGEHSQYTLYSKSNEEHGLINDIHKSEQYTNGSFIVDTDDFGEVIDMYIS

[3] = target: DNA topoisomerase II (Homo sapiens) (UniProt P11388+Q02880); experiment: Inhibitory activity against human topoisomerase 2; assay type: protein assay
[4] = tested on: HEp-2; experiment: Cytotoxicity against human Hep2 laryngeal carcinoma cell line; assay type: functional
[5] = tested on: Escherichia coli; experiment: Antimicrobial activity against Escherichia coli ATCC 25922; assay type: functional
Method in brief: (§1)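 MIC taken as lowest concentration giving no visible bacterial growth after incubation at 37 °C for 18–24 h.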

[6] = tested on: Staphylococcus aureus; experiment: Antimicrobial activity against Staphylococcus aureus ATCC 29213; assay type: functional; method in brief: as §1
[7] = tested on: Staphylococcus aureus; experiment: Antimicrobial activity against methicillin-resistant Staphylococcus aureus 700699; assay type: functional
Method in brief: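 MIC taken as the lowest compound concentration preventing visible bacterial growth after incubation at 37 °C for 18–24 h.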

SMILES | IC50 [1] | IC50 [2] | EC2 [3] | CC50 [4] | MIC [5] | MIC [6] | MIC [7]
O=c1[nH]sc2c1c(=O)c1cc(F)c(-c3cccc(F)c3)cc1n2C1CC1 | 1 µM | 7.2 µM | > 150 µM | 96 µM | 0.125 µg/mL (≈ 0.337 µM) | 0.004 µg/mL (≈ 0.0108 µM) | 1 µg/mL (≈ 2.7 µM)
NCc1ccc(-c2cc3c(cc2F)c(=O)c2c(=O)[nH]sc2n3C2CC2)cc1 | 0.1 µM | 1.5 µM | – | 4 µM | 0.015 µg/mL (≈ 0.0393 µM) | 0.03 µg/mL (≈ 0.0787 µM) | 8 µg/mL (≈ 21 µM)
COc1ccccc1-c1cc2c(cc1F)c(=O)c1c(=O)[nH]sc1n2C1CC1 | – | – | – | > 84 µM | 2 µg/mL (≈ 5.23 µM) | 0.125 µg/mL (≈ 0.327 µM) | 32 µg/mL (≈ 83.7 µM)
N#Cc1ccccc1-c1cc2c(cc1F)c(=O)c1c(=O)[nH]sc1n2C1CC1 | – | – | – | > 85 µM | 2 µg/mL (≈ 5.3 µM) | 0.125 µg/mL (≈ 0.331 µM) | > 64 µg/mL
COc1cccc(-c2cc3c(cc2F)c(=O)c2c(=O)[nH]sc2n3C2CC2)c1 | – | – | – | 26 µM | 0.125 µg/mL (≈ 0.327 µM) | 0.004 µg/mL (≈ 0.0105 µM) | 2 µg/mL (≈ 5.23 µM)
COc1c(N2CCNC(C)C2)c(F)cc2c(=O)c(C(=O)O)cn(C3CC3)c12 (stereo not drawn) [GATIFLOXACIN] | 0.5 µM | 1.2 µM | – | 67 µM | 0.015 µg/mL (≈ 0.04 µM) | 0.125 µg/mL (≈ 0.333 µM) | 8 µg/mL (≈ 21.3 µM)
N#Cc1ccc(-c2cc3c(cc2F)c(=O)c2c(=O)[nH]sc2n3C2CC2)cc1 | – | – | – | > 100 µM | 1 µg/mL (≈ 2.65 µM) | 0.03 µg/mL (≈ 0.0795 µM) | 16 µg/mL (≈ 42.4 µM)
Cc1cc(-c2cc3c(cc2F)c(=O)c2c(=O)[nH]sc2n3C2CC2)cc(C)c1O | – | – | – | – | 0.125 µg/mL (≈ 0.315 µM) | 0.001 µg/mL (≈ 0.00252 µM) | 2 µg/mL (≈ 5.04 µM)
CC(=O)c1cccc(-c2cc3c(cc2F)c(=O)c2c(=O)[nH]sc2n3C2CC2)c1 | – | – | – | > 100 µM | 0.125 µg/mL (≈ 0.317 µM) | 0.004 µg/mL (≈ 0.0101 µM) | 2 µg/mL (≈ 5.07 µM)
Cc1ccc(-c2cc3c(cc2F)c(=O)c2c(=O)[nH]sc2n3C2CC2)cc1N | – | – | – | 18 µM | 0.125 µg/mL (≈ 0.328 µM) | 0.008 µg/mL (≈ 0.021 µM) | 2 µg/mL (≈ 5.24 µM)
NCc1cccc(-c2cc3c(cc2F)c(=O)c2c(=O)[nH]sc2n3C2CC2)c1 | 0.1 µM | 0.2 µM | – | 8 µM | 0.015 µg/mL (≈ 0.0393 µM) | 0.015 µg/mL (≈ 0.0393 µM) | 2 µg/mL (≈ 5.24 µM)
O=c1[nH]sc2c1c(=O)c1cc(F)c(-c3ccccc3F)cc1n2C1CC1 | – | – | – | > 100 µM | 0.125 µg/mL (≈ 0.337 µM) | 0.015 µg/mL (≈ 0.0405 µM) | 8 µg/mL (≈ 21.6 µM)
O=c1[nH]sc2c1c(=O)c1cc(F)c(-c3ccc(C4CCCCN4)cc3)cc1n2C1CC1 (stereo not drawn) | 1 µM | 2.6 µM | – | 4 µM | 0.25 µg/mL (≈ 0.574 µM) | 0.125 µg/mL (≈ 0.287 µM) | 4 µg/mL (≈ 9.18 µM)
O=c1[nH]sc2c1c(=O)c1cc(F)c(-c3ccc(O)cc3)cc1n2C1CC1 | 0.8 µM | 25 µM | 15 µM | 8 µM | 0.03 µg/mL (≈ 0.0814 µM) | 0.004 µg/mL (≈ 0.0109 µM) | 0.125 µg/mL (≈ 0.339 µM)
O=c1[nH]sc2c1c(=O)c1cc(F)c(N3CCNCC3)cc1n2C1CC1 | 0.1 µM | 0.5 µM | 20 µM | 7 µM | 0.004 µg/mL (≈ 0.0111 µM) | 0.05 µg/mL (≈ 0.139 µM) | 4 µg/mL (≈ 11.1 µM)
O=c1[nH]sc2c1c(=O)c1cc(F)c(-c3ccc(CO)cc3)cc1n2C1CC1 | 0.9 µM | 41 µM | – | 25 µM | 0.06 µg/mL (≈ 0.157 µM) | 0.004 µg/mL (≈ 0.0105 µM) | 4 µg/mL (≈ 10.5 µM)
CC(=O)Nc1cccc(-c2cc3c(cc2F)c(=O)c2c(=O)[nH]sc2n3C2CC2)c1 | – | – | – | – | 0.125 µg/mL (≈ 0.305 µM) | 0.004 µg/mL (≈ 0.00977 µM) | 64 µg/mL (≈ 156 µM)
Nc1ccccc1-c1cc2c(cc1F)c(=O)c1c(=O)[nH]sc1n2C1CC1 | – | – | – | 46 µM | 0.125 µg/mL (≈ 0.34 µM) | 0.03 µg/mL (≈ 0.0817 µM) | 64 µg/mL (≈ 174 µM)
O=c1[nH]sc2c1c(=O)c1cc(F)c(-c3ccccc3)cc1n2C1CC1 | – | – | – | > 100 µM | 0.06 µg/mL (≈ 0.17 µM) | 0.004 µg/mL (≈ 0.0114 µM) | 16 µg/mL (≈ 45.4 µM)
